Screening results as filed in PubChem BioAssay.
JMJD2C inh = inhibitors of GASC-1 histone demethylase, primary screen, biochemical, fluorescence, DELFIA europium. Lysine-specific demethylase 4C (Homo sapiens), Q9H3R0. GST-JMJD2C(1-420) H3K9me3 demethylation. inhibition, % at 2.35 µM. 330,000 compounds, 0.069% hits;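 active = more than half of a compound's replicate wells show inhibition beyond 50%, single wells judged on their own value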;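 note: signal counts dimethyl H3K9 product captured on neutravidin plate; 0% = median of DMSO wells and 100% = 0.3 times that DMSO median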
Target sequence (Q9H3R0 1-420 limits assumed): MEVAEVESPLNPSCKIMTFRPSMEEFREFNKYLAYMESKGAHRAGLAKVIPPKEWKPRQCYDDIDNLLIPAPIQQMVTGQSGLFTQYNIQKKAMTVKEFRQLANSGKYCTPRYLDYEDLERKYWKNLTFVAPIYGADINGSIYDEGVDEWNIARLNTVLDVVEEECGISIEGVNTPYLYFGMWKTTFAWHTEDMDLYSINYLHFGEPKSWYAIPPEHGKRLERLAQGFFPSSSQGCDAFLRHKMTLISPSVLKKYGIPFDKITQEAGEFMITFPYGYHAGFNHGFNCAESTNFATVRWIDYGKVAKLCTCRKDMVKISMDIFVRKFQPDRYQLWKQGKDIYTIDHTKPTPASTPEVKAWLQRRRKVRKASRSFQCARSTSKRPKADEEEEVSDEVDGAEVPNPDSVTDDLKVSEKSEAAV
SENP1 inh = human SENP1 catalytic domain inhibitors, primary screen, biochemical, FRET, uHTS | Sentrin-specific protease 1 (Homo sapiens), Q9P0U3 | recombinant SENP1 catalytic domain, CyPet-SUMO1-YPet FRET cleavage | inhibition, % at 10 µM | 360,000 compounds, 0.21% hits | AID 624204, 2012;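 active = inhibition at least 30% at 10 µM, raw YFP signal under a set limit, fluorescence ratio 0.5 to 1.5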;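 note: 0% = enzyme with DMSO and 100% = no enzyme wells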
Target sequence (Q9P0U3 419-644 limits assumed): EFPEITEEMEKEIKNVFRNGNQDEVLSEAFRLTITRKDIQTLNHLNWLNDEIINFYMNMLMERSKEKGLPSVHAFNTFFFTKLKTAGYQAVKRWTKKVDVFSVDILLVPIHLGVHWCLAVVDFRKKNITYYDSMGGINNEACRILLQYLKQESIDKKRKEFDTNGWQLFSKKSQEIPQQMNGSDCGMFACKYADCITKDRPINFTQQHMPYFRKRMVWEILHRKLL
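Material – human SENP1 catalytic domain · Input – SENP1 enzyme, 20 pM final · Compound dosing – single concentration of 10 µM compound, 0.5% DMSO final · Timing – enzyme reaction for 50 min at room temperature, dark · Measured by – FRET fluorescence in CFP and YFP emission channels · Control set – no-enzyme wells low, DMSO-plus-enzyme wells high control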
Arr AP2 block = inhibitors of beta-arrestin/AP2 binding, primary screen, biochemical, GPCR trafficking, flow cytometry; FITC-arrestin peptide / GST-AP2 beads; AP2 beta2 appendage carries R879A mutation; AID 504490, 2011; 340,000 compounds, 0.31% hits; beta-arrestin 1 C-terminal peptide binding to AP2 beta2-adaptin appendage (human); inhibition, % at 10 µM;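 active = inhibition above a set limit, near 3 SD of compounds lacking own fluorescence, cut at about 54% in these data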;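 note: plate controls were DMSO wells for no effect and 5 µM unlabelled arrestin peptide for full effect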
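test system = AP2 appendage R879A on GSH beads | buffer or medium = PBS plus Tween 20 (0.05%) and BSA (0.1%) | incubation = 12 min plus 1 h, RT | detection = bead flow cytometry, FITC channel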
FAS-TE inh = FAS thioesterase domain inhibitors, primary screen, biochemical, fluorescence intensity, uHTS; AID 602261, 2012; Fatty acid synthase (Homo sapiens), P49327; recombinant FAS-TE, OMFH fluorogenic substrate, fluorescence endpoint; 360,000 compounds, 0.67% hits; inhibition, % at 15 µM;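 active = compounds whose normalised, plate-corrected inhibition of enzyme fluorescence in the single-dose primary screen is 50% or more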;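 note: 0% = DMSO with enzyme and 100% = substrate without enzyme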
FAS-TE inh conf = FAS thioesterase domain inhibitors, confirmation, biochemical, fluorescence intensity, single concentration. 2,300 compounds, 45% hits. inhibition, % at 15 µM. recombinant FAS-TE, OMFH fluorogenic substrate. shares compounds with FAS-TE inh;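 active = compounds inhibiting the enzyme by at least 50% at 15 µM in any one of the replicates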;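 note: 0% = enzyme with DMSO only and 100% = wells lacking enzyme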
An asterisk follows results filed as active; ? = inconclusive; / = no result shown. Most compounds without a hit are left out; they make up all but 1.1% or so of the library.

SMILES	JMJD2C inh	SENP1 inh	Arr AP2 block	FAS-TE inh	FAS-TE inh conf
CC(C)(C)c1ccc(/C=C2\CCn3c2nc2cc(C(=O)O)ccc2c3=O)cc1	-17.3	1.6	17.0	84.0*	87.7*
C=CCOc1ccc(Br)cc1/C=C1\NC(=S)N(C(C)=O)C1=O	16.0	-20.0	5.8	1.4	/
Cc1ccc(-n2c(SCC(=O)c3c(N)n(C)c(=O)n(C)c3=O)nc3sc4c(c3c2=O)CCCC4)c(C)c1	-0.6	-3.9	-6.3	52.1*	3.0
O=C(Cc1cccc(C(F)(F)F)c1)OCN1C(=O)c2ccccc2C1=O	-14.7	5.8	7.3	50.7*	46.0*
CC1(C)CC(=O)C=C(c2ccc(-c3cnn(Cc4ccccc4)c3)cc2)C1=O	/	15.7	/	59.8*	70.7*
Cc1ccc(C(=O)NCC(=O)OCc2nnc(-c3ccc([N+](=O)[O-])cc3)o2)s1	-5.6	4.7	-5.6	53.2*	64.7*
CCC(NC(=O)c1ccc([N+](=O)[O-])cc1[N+](=O)[O-])c1ccccc1 (stereo not given)	9.1	-1.3	-1.0	41.2	/
CCOC(=O)N=Nc1c(O)n(CC(=O)OC)c2ccccc12	-26.9	0.3	7.3	-11.5	/
COc1ccc(N=C2C(=Nc3ccc(OC)cc3)N(c3ccc(N(C)C)cc3)C(=S)N2c2ccc(OC)cc2)cc1	2.1	4.6	19.6	80.1*	24.5
O=S(=O)(c1ccc(-c2csc(-c3cccnc3)n2)cc1)N1CCCCC1	12.1	-1.2	2.7	76.7*	82.9*
O=C(Nc1nc(-c2ccccc2)cs1)c1ccccc1NS(=O)(=O)c1ccc(F)cc1	11.6	1.8	11.0	44.2	/
CC(C)NC(=O)c1sc(=S)n2c1[nH]c(=O)c1ccc(C(=O)NCCc3ccc(Cl)cc3)cc12	1.0	48.7*	0.3	64.3*	8.8
CC(NC(=O)c1nn(C)c2c1CS(=O)(=O)c1ccccc1-2)c1ccccc1 (stereo not given)	-1.3	-0.4	-3.0	2.3	/
CN1c2ccccc2C(C)(C)C12CC(c1ccc(S(=O)(=O)N3CCCCC3)cc1)=NO2 (stereo not given)	6.0	1.9	-0.5	74.9*	23.3
CCOC1=C2[C@H]([C@H]3C(=O)N(c4ccccc4)C(=O)[C@H]3C1)[C@@H](C(C)C)N(S(=O)(=O)c1ccc(C)cc1)[C@H]2c1ccccc1	/	1.0	/	57.6*	21.1
Cc1nc2ccc([N+](=O)[O-])cc2c(=O)n1Cc1ccc(Br)cc1	26.3	0.2	-1.1	93.0*	62.9*
COc1ccccc1NC(=O)N(Cc1ccco1)Cc1cc2cccc(C)c2[nH]c1=O	-3.5	1.9	0.8	4.3	/
CC(=O)c1c(C)[nH]c(C(=O)OCC(=O)NC(C)c2ccccc2)c1C (stereo not given)	/	2.5	/	-3.2	/
C/C(=N\Nc1nc(Cl)c(Cl)cc1Cl)c1ccc(S(=O)(=O)NCc2ccco2)cc1	-5.2	-2.9	4.2	52.0*	41.3
O=C(Nc1ccc(F)cc1)N(Cc1cccs1)Cc1cc2cc3c(cc2[nH]c1=O)OCO3	1.6	0.9	-6.4	55.1*	34.1
O=C(COC(=O)c1cc([N+](=O)[O-])ccc1N1CCOCC1)c1ccccc1Cl	4.3	0.4	7.6	46.5	/
COc1ccc(/C(C)=N/N=C2/NC(=O)CC(C(=O)O)S2)cc1F (stereo not given)	?	0.6	38.8	-4.6	/
CCOC(=O)c1c(NC(=O)c2ccc(-n3cnnn3)cc2)sc2c1CCCC2	-0.7	-6.6	-1.6	6.7	/
O=C(Nc1ccc([N+](=O)[O-])cc1)Nc1cnccn1	5.7	2.1	-8.0	4.8	/
COc1ccc(C(CC(=O)Nc2cc([N+](=O)[O-])ccc2OC)c2ccccc2)cc1 (stereo not given)	0.6	1.2	16.4	61.4*	49.9*
SMILES	JMJD2C inh	SENP1 inh	Arr AP2 block	FAS-TE inh	FAS-TE inh conf
COC(=O)[C@H]1[C@H]2C[C@@H]3c4[nH]c5cc(OC)ccc5c4CCN3C[C@H]2C[C@@H](OC(=O)/C=C/c2cc(OC)c(OC)c(OC)c2)[C@@H]1OC	/	-31.6	4.7	54.2*	23.2
CC(C)CN(C(=O)c1ccc(N2CCCC2=O)cc1)C1CCS(=O)(=O)C1 (stereo not given)	4.2	-1.4	-4.5	-3.9	/
COc1ccc(C=O)cc1COc1ccccc1F	11.1	-4.0	5.4	-1.3	/
O=C(COC(=O)c1cc([N+](=O)[O-])ccc1N1CCOCC1)c1ccccc1	-6.7	2.0	-8.5	62.8*	70.7*
CC(C)CCOP(=O)(c1ccc(N(C)C)cc1)C(O)c1ccc(Cl)cc1Cl (stereo not given)	6.1	0.9	-2.8	23.9	/
COc1ccc(NC(=O)Nc2cccc3c2O[C@H](CN(C)S(=O)(=O)c2ccc(F)cc2)[C@@H](C)CN([C@H](C)CO)C3=O)cc1	0.2	1.4	/	2.3	/
CC(C)S(=O)(=O)C/C(N)=N/OS(=O)(=O)c1ccc(Cl)cc1	-2.4	1.5	36.9	-3.5	/
Cc1ccc(C)c2c1c1ccccc1n2C	9.1	-4.9	-21.4	8.5	/
O=C(CC(C(=O)O)c1ccc(Cl)cc1)c1ccc(Cl)c(Cl)c1 (stereo not given)	-27.6	-0.4	6.1	80.4*	81.5*
CC(C)CCN(C(=O)c1ccc(N2CCCC2=O)cc1)c1c(N)n(Cc2ccccc2)c(=O)[nH]c1=O	3.7	-13.8	9.3	1.9	/
O=C(Cc1ccc(F)cc1)Nc1nc(-c2ccc(F)c(F)c2)cs1	1.1	1.2	-1.9	50.6*	5.6
COc1ccc(S(=O)(=O)N(C)C[C@@H]2OCCCC[C@H](C)Oc3ccc(NC(=O)Nc4ccc(C(F)(F)F)cc4)cc3C(=O)N([C@H](C)CO)C[C@H]2C)cc1	/	1.0	/	84.8*	15.7
Cc1cc(C)c(C#N)c(SCC(=O)c2ccc(Cl)cc2Cl)n1	3.0	-26.0	-2.9	71.7*	37.3*
O=C(NCCc1ccc(Cl)cc1)C1CCN(S(=O)(=O)c2cccc3nonc23)CC1	-3.6	7.1	2.9	2.9	/
C[C@H](NC(=O)C1CCN(S(=O)(=O)c2ccccc2)CC1)C(=O)NCc1ccc(Cl)c(Cl)c1	9.6	1.1	9.2	51.6*	45.8*
CC(=O)N1CCN(C(=S)NC(=O)C23CC4CC(CC(C4)C2)C3)CC1	8.2	2.8	41.1	-3.6	/
Cc1cccc(C2=NN(c3ccccc3)[C@@H](C(=O)N3CCOC3=O)[C@@H]2c2ccccc2)c1	/	-49.1	-11.7	36.0	/
COc1ccc(NC(=O)C[C@H]2C(=O)N(CCc3ccccc3)C[C@@H]2CSC)cc1	/	1.2	/	-4.2	/
COc1ccc(-c2ccc(C(=O)Nc3ccc(C(C)C)cc3)c3occc23)c(C)c1	/	-0.1	/	15.3	/
COc1ccc(C(C)(NC(C)=O)c2nc(-c3cccc(NC(C)=O)c3)cs2)cc1 (stereo not given)	/	0.2	/	-6.7	/
Nc1nnnn1/N=C/c1ccccc1OCc1ccc(Cl)cc1Cl	-5.9	1.0	6.3	1.6	/
CC[C@H](C)[C@H]1O[C@]2(CC[C@@H]1C)C[C@@H]1C[C@@H](CC=C(C)[C@@H](O[C@H]3C[C@H](OC)[C@@H](O[C@H]4C[C@H](OC)[C@@H](O)[C@H](C)O4)[C@H](C)O3)[C@@H](C)C=CC=C3CO[C@@H]4[C@H](O)C(C)=C[C@@H](C(=O)O1)[C@]34O)O2	/	-28.5	-1.1	53.7*	14.7
CCOC(=O)CN1C(=O)N[C@@H](c2cccs2)C(C(=O)OC)=C1C	-6.4	-3.7	-3.8	-3.8	/
